Like-named read-outs stand apart in the source and are kept apart here.
Legend:
HDAC11 = target: T1, HDAC11 (Homo sapiens, UniProt Q96DB2); assay: Recombinant HDAC isoform biochemical assay
T1 sequence (Q96DB2 1-347): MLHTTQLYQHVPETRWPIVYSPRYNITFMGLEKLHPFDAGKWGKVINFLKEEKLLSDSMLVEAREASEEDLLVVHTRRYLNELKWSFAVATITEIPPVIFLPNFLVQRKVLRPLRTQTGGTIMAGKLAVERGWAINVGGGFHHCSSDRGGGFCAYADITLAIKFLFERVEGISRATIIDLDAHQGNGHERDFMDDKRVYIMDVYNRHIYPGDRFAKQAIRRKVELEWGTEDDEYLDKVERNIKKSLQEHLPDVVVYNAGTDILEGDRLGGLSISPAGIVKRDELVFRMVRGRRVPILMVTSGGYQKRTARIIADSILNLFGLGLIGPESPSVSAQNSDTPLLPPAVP

[1] = tested on: human myeloid progenitors; assay: Colony forming cell; type: cell-based; conditions: human bone marrow cells, 14 days in culture
How it was run: (§1)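 Normal human bone marrow light-density cells, thawed rapidly and washed in IMDM + 10% FBS, were plated at 2.0 × 10^4 cells per culture. Medium was semisolid methylcellulose with rhIL-3 10 ng/mL, rhGM-CSF 10 ng/mL, rhSCF 50 ng/mL and Epo 3 U/mL. Compound was added at final 10, 2 and 0.4 μM, with 0.1% DMSO solvent control and 5-FU (1.0, 0.1, 0.01 μg/mL) as positive control. After 14 days, erythroid (CFU-E, BFU-E) and myeloid (CFU-GM) colonies were scored microscopically. Three replicate cultures were compared with solvent control by two-tailed t test.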

[2] = tested on: human erythroid progenitors; assay: Colony forming cell; type: cell-based; conditions: human bone marrow cells, 14 days in culture
How it was run: as §1

[3] = tested on: dendritic spines in CA1 region of the dorsal hippocampus; assay: Hippocampal dendritic spine density analysis; type: in vivo, mouse; conditions: WT mice
[4] = tested on: hippocampal LTP (Schaffer collateral-CA1); assay: LTP in 5xFAD mice; type: in vivo, mouse; conditions: aged 5xFAD mice, 1 mg/kg po for 14 days
How it was run: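 Aged 5xFAD mice on a C57BL/6J background (9–12 months) and age-matched WT mice were dosed by oral gavage once daily for 14 days (n = 8 per group). Hippocampal slices (350 μm) were held at room temperature for at least 1 h in oxygenated aCSF (pH 7.4), then perfused at 30 °C for 0.5 h in a multielectrode chamber. Schaffer collateral–CA1 LTP was recorded as normalised fEPSP slope over the last 10 min.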

[5] = Reported 2 week toxicity of CI-994 in dogs; type: in vivo, dog
[6] = rats, 1.5, 5, 15 mg/kg daily orally, 2 weeks; cited from earlier work
[7] = cited from earlier work

SMILES: CC(=O)Nc1ccc(C(=O)Nc2ccccc2N)cc1 [CI-994]
- IC50 (HDAC11): > 30 µM
- myeloid progenitors: % control at 10 μM [1]: 0 % control
- erythroid progenitors: % control at 10 μM [2]: 0 % control
- increase in total spine density ([3]; 1 mg/kg daily oral for 14 days, vs vehicle): 29%
- dendritic spine density compared to vehicle-treated controls ([3]; oral daily 14 days, Rodin-A 1, 3, 6 mg/kg, CI-994 1 and 3 mg/kg): significant increases in spine density
- effect on impaired LTP [4]: improves impaired LTP
- safety margin ([5]; HED at reported dog NOAEL vs efficacious HED): 3.4 fold
- NOAEL at 2 weeks ([5]; dog, in vivo, 0.5 mg/kg): 16.2 mg/kg
- dose-limiting toxicity [6]: primarily bone marrow suppression
- reported NOAEL in dogs ([7]; 2 weeks of daily dosing): 0.5 mg/kg
- dose-limiting toxicity ([7]; dogs, 0.5, 2, 5 mg/kg daily, 2 weeks): primarily bone marrow suppression
- day 12 AUC ([7]; male dogs, 2 mg/kg daily): 9.91 ng·h/mL
